Experimental data of several laboratories.
Protocols differ between the studies behind these lines.
Target: Serine/threonine-protein kinase MARK2 (MARK2, Homo sapiens, UniProt Q7KZI7)
Effect on: enzyme activity
Mode: inhibitor

Oc1cccc(-c2nc(N3CCOCC3)c3oc4ncccc4c3n2)c1  remaining activity (10 µM): 107%
CC(C)(C)c1nc(-c2cccc(NS(=O)(=O)c3c(F)cccc3F)c2F)c(-c2ccnc(N)n2)s1  remaining activity (radiometric; 1 µM): 94%
O=C(Nc1cnn(-c2csc(C(=O)NC3COC3)c2)c1)Nc1c(F)cccc1Cl  remaining activity (5 µM): 90.7%
CN1CCc2cc(Nc3ncc(C4CC4)c(NCCCNC(=O)C4CCC4)n3)ccc2C1  remaining activity (radiometric; 1 µM): 3%
Cc1cnc(NC2CCOCC2)nc1-n1cnc(C(=O)NC(CN)c2cc(F)cc(Cl)c2)c1 (centres unmarked)  remaining activity (radiometric; 1 µM): 45%
Cn1c(=O)n(-c2ccc(C(C)(C)C#N)cc2)c2c3cc(-c4cnc5ccccc5c4)ccc3ncc21  remaining activity (10 µM): 86%
CCCOc1ccc(OC)c(F)c1C(=O)c1ccc(C(=O)N[C@@H]2CNC[C@H]2NC(=O)c2ccc3[nH]ncc3c2)cc1  remaining activity (10 µM): 33%
CCN(CC)c1ccc(C2=NNC(=O)CC2C)cc1[N+](=O)[O-] (centres unmarked)  remaining activity (10 µM): 90%
Cc1nn(CC(F)(F)F)cc1Nc1ncc(C2CC2)c(NCCc2c[nH]cn2)n1  remaining activity (radiometric; 1 µM): 90%
CC(C)(C)c1nc2c(s1)c1nc(N)ncc1c1ccc(NS(=O)(=O)c3c(F)cccc3F)c(F)c12  remaining activity (radiometric; 1 µM): 92%
NS(=O)(=O)c1ccc(CNc2nc(Nc3cccc(NC(=O)N4CCCC4)c3)ncc2Br)cc1  remaining activity (radiometric; 1 µM): 57%
CC(C)(O)[C@H]1CC[C@H](Nc2ccc3ncc(-c4cccc(C(F)(F)F)c4)n3n2)CC1  remaining activity (1 µM): 101%
COc1cc(Nc2cnc(C#N)c(O[C@H](C)CN(C)C)n2)ncc1-c1cnn(C)c1  remaining activity (radiometric; 1 µM): 111%
Cc1nn(CC(F)(F)F)cc1Nc1ncc(Br)c(NCc2ccc(S(N)(=O)=O)cc2)n1  remaining activity (radiometric; 1 µM): 89%
Cc1sc(C(=O)NC2COC2)cc1-n1cc(NC(=O)Nc2c(F)cccc2Cl)cn1  remaining activity (10 µM): 99.8%
Cc1nn(CC(F)(F)F)cc1Nc1ncc(Br)c(NCCCNC(=O)C2CCC2)n1  remaining activity (radiometric; 1 µM): 19%
COc1cc(Cl)c(C(=O)N[C@@H](CN[C@H]2CC[C@@H](N)CC2)Cc2ccc(C#N)cc2)cc1-c1ccc(CN[C@H](C)c2ccc(C)cc2)o1  remaining activity (1 µM): 98%
